We go through three compounds from ChEMBL document CHEMBL1126775, “A pharmacological, crystallographic, and quantum chemical study of new inotropic agents” (J Med Chem, 1993).

The logP is the decadic logarithm of the partition coefficient of the neutral form, usually between octanol and water. Read a low logP as a more hydrophilic compound.

The species named for data set [1] is Cavia porcellus. In words: Effect on contractile force of spontaneously beating atria from reserpine treated guinea pigs at the concentration of 10 e-5 M; arrhythmias. The data set is classed as functional.
For data set [2], the species on record is Cavia porcellus. Nature of the data set: Effect on contractile force of spontaneously beating atria from reserpine treated guinea pigs at the concentration of 2 x 10 e-3 M. The class given is functional.
For data set [3], the species on record is Cavia porcellus. Nature of the data set: Inotropic effect in electrically driven left atrium from reserpine-treated guinea pig at the concentration of 5 x 10 e-5 M. The data set is classed as functional, Cardiac atrium. An outline of the steps: (§1)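 Atria from reserpine-pretreated guinea pigs (2 mg/kg ip, 48 and 24 h), tyramine-unresponsive only. Left atrium loaded 0.5 g, paced at 1.5 Hz with 3-ms square pulses at 10–20% above threshold. Equilibrated 90 min. Agents added cumulatively, 5 min per concentration. Isometric developed tension expressed as % increase over control.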

The species entered for data set [4] is Cavia porcellus. In words: Effect on frequency rate of spontaneously beating atria from reserpine treated guinea pigs at the concentration of 10 e-4 M. The data set is classed as functional.
The species entered for data set [5] is Cavia porcellus. In words: Inotropic effect in electrically driven left atrium from reserpine-treated guinea pig at the concentration of 2 x 10 e-3 M. The class given is functional, Cardiac atrium. An outline of the steps: as §1
Data set [6] is filed under the species Cavia porcellus. Nature of the data set: Effect on contractile force of spontaneously beating atria from reserpine treated guinea pigs at the concentration of 5x 10 e-5 M. The class given is functional.
Data set [7] is filed under the species Cavia porcellus. Nature of the data set: Effect on frequency rate of spontaneously beating atria from reserpine treated guinea pigs at the concentration of 10 e-5 M. The class given is functional.
Data set [8] is filed under the species Cavia porcellus. Nature of the data set: Effect on contractile force of spontaneously beating atria from reserpine treated guinea pigs at the concentration of 5x 10 e-4 M. The data set is classed as functional.
A short description of data set [9]: Logarithm of the sum of contributions of each atom to the total lipophilicity of the molecule. As to conditions: octanol/water. The data set is classed as physicochemical.
The species named for data set [10] is Cavia porcellus. In words: Effect on contractile force of spontaneously beating atria from reserpine treated guinea pigs at the concentration of 10 e-3 M. The data set is classed as functional.
For data set [11], the species on record is Cavia porcellus. Nature of the data set: Effect on contractile force of spontaneously beating atria from reserpine treated guinea pigs at the concentration of 10 e-5 M. The data set is classed as functional.
The species named for data set [12] is Cavia porcellus. In words: Effect on frequency rate of spontaneously beating atria from reserpine treated guinea pigs at the concentration of 10 e-3 M. The data set is classed as functional.
The species entered for data set [13] is Cavia porcellus. Nature of the data set: Effect on frequency rate of spontaneously beating atria from reserpine treated guinea pigs at the concentration of 5 x 10 e-4 M. The data set is classed as functional.
The species entered for data set [14] is Cavia porcellus. In words: Inotropic effect in electrically driven left atrium from reserpine-treated guinea pig at the concentration of 10 e-5 M. The data set is classed as functional, Cardiac atrium. An outline of the steps:
as §1

The species entered for data set [15] is Cavia porcellus. In words: Effect on contractile force of spontaneously beating atria from reserpine treated guinea pigs at the concentration of 10 e-4 M. The class given is functional.
For data set [16], the species on record is Cavia porcellus. In words: Effect on frequency rate of spontaneously beating atria from reserpine treated guinea pigs at the concentration of 2 x 10 e-3 M. The class given is functional.
Data set [17] is filed under the species Cavia porcellus. In words: Inotropic effect in electrically driven left atrium from reserpine-treated guinea pig at the concentration of 5 x 10 e-4 M. The class given is functional, Cardiac atrium. An outline of the steps:
as §1

The species entered for data set [18] is Cavia porcellus. In words: Inotropic effect in electrically driven left atrium from reserpine-treated guinea pig at the concentration of 10 e-3 M. The class given is functional, Cardiac atrium. An outline of the steps:
as §1

Data set [19] is filed under the species Cavia porcellus. In words: Inotropic effect in electrically driven left atrium from reserpine-treated guinea pig at the concentration of 10 e-4 M. The data set is classed as functional, Cardiac atrium. An outline of the steps: as §1

Each structure is given as a SMILES string. Where “and” joins values, the source holds several entries; their conditions need not be identical. Equal entries are not always repeated.

In the case of `O=C(O)c1cc2c(nc1O)CCCC2=O`, the Increase result in the data set filed under Cavia porcellus [1] is “arrhythmias”.
`Cc1[nH]c(=O)c(C#N)cc1-c1ccncc1` [MILRINONE]: the Increase was 29.31% in the data set listed under Cavia porcellus [2]; 22.83% in the data set listed under Cavia porcellus [3]; 35.26% in the data set listed under Cavia porcellus [4]; 37.95% in the data set listed under Cavia porcellus [5]; 31.32% in the data set listed under Cavia porcellus [6]; 16.41% and 28.1% in the data set listed under Cavia porcellus [7]. The Increase is reported as 46.52% in the data set filed under Cavia porcellus [8]; 33.09% in the data set listed under Cavia porcellus [10]; 18.25% in the data set filed under Cavia porcellus [11]; 39.2% in the data set filed under Cavia porcellus [12]; 43.96% in the data set filed under Cavia porcellus [13]; 13.25% in the data set listed under Cavia porcellus [14]. In addition, the Increase is 38.76% in the data set filed under Cavia porcellus [15]; 31.79% in the data set filed under Cavia porcellus [16]; 44.72% in the data set filed under Cavia porcellus [17]; 41.96% in the data set filed under Cavia porcellus [18]; 34.61% in the data set filed under Cavia porcellus [19]. This compound also yielded a logP in data set [9] of 2.89.
As to `Nc1cc(-c2ccncc2)c[nH]c1=O` [INAMRINONE], the Increase in the data set filed under Cavia porcellus [2] is 25.3%; in the data set filed under Cavia porcellus [3], 6.49%; in the data set filed under Cavia porcellus [4], 15.68%; in the data set listed under Cavia porcellus [5], 34.6%; in the data set listed under Cavia porcellus [6], 11.52%; in the data set listed under Cavia porcellus [7], 4.62% and 8.85%. Also, the Increase in the data set listed under Cavia porcellus [8] came out at 23.92%; in the data set listed under Cavia porcellus [10], 28.81%; in the data set listed under Cavia porcellus [11] it was 7.08%; in the data set filed under Cavia porcellus [12], 30.69%; in the data set listed under Cavia porcellus [13] it was 24.11%; in the data set listed under Cavia porcellus [14], 4.5%. For the same compound, the Increase was determined as 17.92% in the data set listed under Cavia porcellus [15]; 26.3% in the data set listed under Cavia porcellus [16]; 22.3% in the data set filed under Cavia porcellus [17]; 27% in the data set filed under Cavia porcellus [18]; 17.52% in the data set listed under Cavia porcellus [19]. The logP in [9] is 2.66.
